This note sets out measurements from ChEMBL document CHEMBL2311439, “New bis-thiazolium analogues as potential antimalarial agents: design, synthesis, and biological evaluation” (J Med Chem, 2013).

A word on the IC50: it is the point on the concentration scale where inhibition reaches its midpoint. Usually ED50 stands for the midpoint of the dose-response relation. A lower ED50 goes with greater potency. The bioavailability is the share of a dose that reaches the circulation, judged against a reference dose that is usually intravenous.

For one data set, the system named is Plasmodium falciparum. In words: Antiplasmodial activity against Plasmodium falciparum Nigeria infected in human erythrocytes assessed as incorporation of [3H]hypoxanthine after 48 hrs. It counts as functional, organism-based. Put shortly: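 Nigerian-strain P. falciparum-infected erythrocytes at 1.5% final hematocrit and 0.6% parasitemia, grown in Hepes-buffered RPMI 1640 with 10% AB human serum. Drugs dissolved in DMSO, final DMSO ≤0.25%. Modified Desjardins test: [³H]hypoxanthine incorporation measured after 48 h drug contact. IC₅₀ is the concentration giving 50% growth inhibition. Two independent experiments.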

Data set [1] concerns Plasmodium vinckei petteri. Nature of the data set: Antimalarial activity against Plasmodium vinckei petteri 279BY infected in Swiss mouse administered as ip qd for 4 days measured on day 5. It counts as functional. The gist of the method: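 Female Swiss mice infected intravenously with 10⁷ P. vinckei petteri 279BY parasites (parasitemia 0.5−1% on day 1). Compounds in DMSO, 0.9% NaCl or intralipid/DMSO (90/10) given ip once daily on days 1−4 postinfection. Parasitemia read on day 5. ED₅₀ is the dose giving 50% parasitemia inhibition, determined only when parasitemia fell by at least 85%. Three mice per dose.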

A short description of data set [2]: Oral bioavailability in Sprague-Dawley rat at 12 mg/kg. It counts as ADME, organism-based. As to conditions: in vivo.
Another data set concerns Mus musculus. Nature of the data set: Toxicity in ip dosed Swiss mouse administered for 4 days measured on day 5. As to conditions: in vivo, 96 h. The class given is organism-based.
Another data set has as its system Jurkat. In words: Cytotoxicity against human Jurkat cells after 24 hrs by [3H]thymidine incorporation assay. The class given is cell-based. The gist of the method: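 Human Jurkat lymphoblasts exposed to compounds for 24 h, then [³H]thymidine added to gauge viability. Values are means of two independent experiments run in duplicate, differing by less than 40%.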

A short description of data set [3]: Therapeutic index, ratio of ED50 for human Jurkat cells to IC50 for Plasmodium falciparum Nigeria infected in human erythrocytes. It counts as cell-based.

As for `Cc1c(CCOCCCCCCOCCc2sc[n+](C)c2C)sc[n+]1C`, the IC50 with Plasmodium falciparum worked out at 120 nM.

Turning to `Cc1c(CCOCCCCCCOCCc2sc[n+](Cc3ccccc3)c2C)sc[n+]1Cc1ccccc1`, the IC50 with Plasmodium falciparum is 15 nM.

For the molecule `Cc1c(CCO)sc[n+]1CCCCc1ccc(CCCC[n+]2csc(CCO)c2C)cc1.[Cl-].[Cl-]`, it took a dose of 1.2 mg/kg to reach the 50% effect level in data set [1] (ED50). In addition, the IC50 with Plasmodium falciparum was determined as 20.5 nM.

In data set [2], `C/C(=C1\CCOC(=O)S1)N(C=O)CCCCCCCCCCCCN(C=O)/C(C)=C1\CCOC(=O)S1` had a bioavailability of 15%.

As for `Cc1c(CCO)sc[n+]1CCOc1ccc(Cc2ccc(OCC[n+]3csc(CCO)c3C)cc2)cc1.[Cl-].[Cl-]`, the ED50 in data set [1] was above 1 mg/kg. The IC50 in the data set with Plasmodium falciparum was 22 nM.

Take `COCCc1sc[n+](CCOc2ccc(Cc3ccc(OCC[n+]4csc(CCOC)c4C)cc3)cc2)c1C.[Cl-].[Cl-]`: the ED50 in data set [1] was above 1 mg/kg. Further, the IC50 in the data set with Plasmodium falciparum amounted to 22.5 nM.

Regarding `COCCc1sc[n+](CCOc2ccc(C(=O)c3ccc(OCC[n+]4csc(CCOC)c4C)cc3)cc2)c1C.[Cl-].[Cl-]`, the ED50 in data set [1] was above 2 mg/kg. Also, the IC50 in the data set on Plasmodium falciparum amounted to 80 nM. In addition, the Activity entry in the data set with Mus musculus is “Non-toxic”.

In turn, `COCCc1sc[n+](CCOc2ccc(-c3ccc(OCC[n+]4csc(CCOC)c4C)cc3)cc2)c1C.[Br-].[Br-]` gave an ED50 in data set [1] above 0.6 mg/kg. Also, in the data set on Plasmodium falciparum, the half-inhibitory concentration (IC50) was 18.5 nM.

On to `COCCc1sc[n+](Cc2ccc(OCCCCCOc3ccc(C[n+]4csc(CCOC)c4C)cc3)cc2)c1C.[Cl-].[Cl-]`, for which, in data set [1], the ED50 was above 0.4 mg/kg. Also, the IC50 with Plasmodium falciparum worked out at 313 nM.

Regarding `Cc1c(CCO)sc[n+]1CCCc1ccc(CCC[n+]2csc(CCO)c2C)cc1.[Cl-].[Cl-]`, in data set [1], the 50% effective dose (ED50) is above 0.5 mg/kg. The IC50 with Plasmodium falciparum amounted to 77.5 nM.

With `COCCc1sc[n+](CCCc2ccc(CCC[n+]3csc(CCOC)c3C)cc2)c1C.[Cl-].[Cl-]`, the ED50 in data set [1] was above 1 mg/kg. For the same molecule, the IC50 in the data set with Plasmodium falciparum turned out to be 36.5 nM.

With `COCCc1sc[n+](CCCCc2ccc(CCCC[n+]3csc(CCOC)c3C)cc2)c1C.[Cl-].[Cl-]`, the ED50 in data set [1] came to 0.13 mg/kg. The IC50 in the data set on Plasmodium falciparum was 8.3 nM. Further, the Activity result in the data set on Mus musculus is listed as “Non-toxic”.

As to `COCCc1sc[n+](CCCCc2cccc(CCCC[n+]3csc(CCOC)c3C)c2)c1C.[Cl-].[Cl-]`, the ED50 in data set [1] was above 1 mg/kg. In addition, the IC50 with Plasmodium falciparum is 9 nM.

Regarding `Cc1c(CCO)sc[n+]1CCCCc1ccc(CCCC[n+]2csc(CCO)c2C)s1.[Cl-].[Cl-]`, the ED50 in data set [1] is above 0.6 mg/kg. The IC50 in the data set with Plasmodium falciparum worked out at 16.5 nM.

Consider `COCCc1sc[n+](CCCCc2ccc(CCCC[n+]3csc(CCOC)c3C)s2)c1C.[Cl-].[Cl-]`, for which the 50% effect level in data set [1] (ED50) was put at a dose of 0.28 mg/kg. In addition, the IC50 in the data set with Plasmodium falciparum was found to be 2.7 nM; in the data set on Jurkat it was 63000 nM.

As for `Cc1c(CCO)sc[n+]1CCCCc1ccc(CCCC[n+]2csc(CCO)c2C)c2ccccc12.[Cl-].[Cl-]`, the median effective dose (ED50) in data set [1] is above 0.6 mg/kg. In the data set on Plasmodium falciparum, the IC50 amounted to 6.7 nM.

In data set [1], `COCCc1sc[n+](CCCCc2ccc(CCCC[n+]3csc(CCOC)c3C)c3ccccc23)c1C.[Cl-].[Cl-]` showed an ED50 above 0.6 mg/kg. In addition, in the data set with Plasmodium falciparum, the IC50 came out at 2.1 nM.

On to `COCCc1sc[n+](CCCCc2ccc3ccc(CCCC[n+]4csc(CCOC)c4C)cc3c2)c1C.[Cl-].[Cl-]`, for which it took a dose of 0.5 mg/kg to reach the 50% effect level in data set [1] (ED50). In addition, the IC50 is 6.3 nM in the data set on Plasmodium falciparum and 465000 nM in the data set on Jurkat. The selectivity ratio in data set [3] turned out to be 170000.

As to `COCCc1sc[n+](CCCCc2ccc(-c3ccc(CCCC[n+]4csc(CCOC)c4C)cc3)cc2)c1C.[Cl-].[Cl-]`, in data set [1], the ED50 worked out at 0.7 mg/kg. The IC50 with Plasmodium falciparum amounted to 2.5 nM.

`Cc1c(CCO)sc[n+]1CC#Cc1ccc(C#CC[n+]2csc(CCO)c2C)cc1`: the IC50 in the data set with Plasmodium falciparum turned out to be 1250 nM.

On to `COCCc1sc[n+](CC#Cc2ccc(C#CC[n+]3csc(CCOC)c3C)cc2)c1C`, for which, in the data set with Plasmodium falciparum, the IC50 was 420 nM.

As to `Cc1c(CCO)sc[n+]1CCC#Cc1ccc(C#CCC[n+]2csc(CCO)c2C)cc1`, in the data set on Plasmodium falciparum, the IC50 worked out at 173 nM.

For `Cc1c(CCOCc2cn(CCc3sc[n+](C)c3C)nn2)sc[n+]1C`, the IC50 in the data set on Plasmodium falciparum is 10000 nM.

In the case of `Cc1c(CCOCc2cn(CCc3sc[n+](Cc4ccccc4)c3C)nn2)sc[n+]1Cc1ccccc1`, the IC50 in the data set on Plasmodium falciparum was determined as 640 nM.

As to `COCCc1sc[n+](CCCc2cn(CCc3sc[n+](C)c3C)nn2)c1C`, the IC50 with Plasmodium falciparum was 8200 nM.

Consider `COCCc1sc[n+](CCCc2cn(CCc3sc[n+](Cc4ccccc4)c3C)nn2)c1C`, for which the IC50 in the data set with Plasmodium falciparum is 7000 nM.

As to `COCCc1sc[n+](CCCCCn2cc(CCC[n+]3csc(CCOC)c3C)nn2)c1C`, the IC50 in the data set on Plasmodium falciparum amounted to 1200 nM.

Molecule `Cc1c(CCO)sc[n+]1CCCCCCCCCCCC[n+]1csc(CCO)c1C.[Br-].[Br-]` [ALBITIAZOLIUM BROMIDE] gave an ED50 in data set [1] of 0.2 mg/kg. Besides, the selectivity ratio in data set [3] was 150000. This molecule showed an IC50 in the data set on Jurkat of 347000 nM.
